Series [1] has as its system NCI/ADR-RES. As to the kind of experiment: Modulation of p-glycoprotein-mediated drug resistant in human MCF7/ADR cells assessed as increase of daunomycin accumulation at 100 uM. In kind it is cell-based.
Series [2] in a line: Cytotoxicity against human LCC-6 cells after 5 days by MTS assay. It is filed as cell-based. The conditions noted are these: LCC-6, 120 h. A digest of the protocol:
(§1)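 Cells seeded in 96-well plates (6000/well for LCC6 and LCC6MDR) and exposed to a range of derivative concentrations, dissolved in DMSO at no more than 1% final, for 5 days at 37 °C. Viability read by MTS; IC50 taken from dose–response curves. Three repeats, mean ± SEM. LCC6 lines grown in DMEM with 10% heat-inactivated FBS; L929 is a mouse fibroblast line.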
(In general: Tetrazolium dyes change colour on reduction, which living cells bring about.)

The subject of series [3] is L929. Kind of series: Cytotoxicity against mouse L929 cells after 5 days by MTS assay. In kind it is cell-based. The conditions noted are these: L929, 120 h. A digest of the protocol: as §1
The species named for series [4] is Homo sapiens. Kind of series: Reversal of p-glycoprotein-mediated drug resistant in human LCC-6/MDR cells assessed as potentiation of paclitaxel-induced cytotoxicity at 1 uM after 5 days by MTS assay. It is filed as cell-based. A digest of the protocol:
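LCC6MDR cells (6000/well, DMEM with 10% FBS) given paclitaxel over a range of doses, with or without 1 μM modulator, for 5 days at 37 °C; MTS read-out. IC50 from dose–response curves, and RF = IC50 without / IC50 with 1.0 μM modulator. N = 2–4 independent experiments, mean ± SEM.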

For series [5], the target named is T1, Broad substrate specificity ATP-binding cassette transporter ABCG2 (Homo sapiens, UniProt Q9UNQ0).
T1 sequence (Q9UNQ0 whole entry): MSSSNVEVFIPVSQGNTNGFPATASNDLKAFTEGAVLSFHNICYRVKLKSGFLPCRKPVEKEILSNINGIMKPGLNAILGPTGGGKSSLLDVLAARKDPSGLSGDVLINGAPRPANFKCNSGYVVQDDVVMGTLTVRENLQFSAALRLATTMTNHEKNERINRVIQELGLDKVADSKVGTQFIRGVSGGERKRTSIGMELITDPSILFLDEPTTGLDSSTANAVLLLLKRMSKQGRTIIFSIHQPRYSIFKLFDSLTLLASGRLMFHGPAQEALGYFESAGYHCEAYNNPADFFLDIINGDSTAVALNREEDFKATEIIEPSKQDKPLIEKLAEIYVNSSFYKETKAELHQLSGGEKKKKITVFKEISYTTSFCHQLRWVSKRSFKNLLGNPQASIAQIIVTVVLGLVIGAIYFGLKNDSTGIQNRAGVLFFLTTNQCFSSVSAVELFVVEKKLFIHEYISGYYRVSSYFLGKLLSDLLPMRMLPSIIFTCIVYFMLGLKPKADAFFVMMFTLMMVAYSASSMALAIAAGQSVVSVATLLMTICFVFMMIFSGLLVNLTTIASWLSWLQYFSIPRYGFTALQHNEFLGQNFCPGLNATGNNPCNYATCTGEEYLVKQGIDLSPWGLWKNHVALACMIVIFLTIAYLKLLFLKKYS
Kind of series: Reversal of BCRP-mediated drug resistant in human HEK293/R2 cells assessed as potentiation of topotecan-induced cytotoxicity at 1 uM after 5 days by MTS assay. It is filed as cell-based. The following applies: hek293/r2, 120 h.

In series [6] the target is T1, Broad substrate specificity ATP-binding cassette transporter ABCG2. As to the kind of experiment: Reversal of BCRP-mediated drug resistant in human MCF7-MX100 cells assessed as potentiation of topotecan-induced cytotoxicity at 1 uM after 5 days by MTS assay. The conditions noted are these: mcf7-mx100, 120 h. In kind it is cell-based.
Series [7] deals with Multidrug resistance-associated protein 1 (Homo sapiens, UniProt P33527). Kind of series: Reversal of MRP1-mediated drug resistant in human 2008/MRP1 cells assessed as potentiation of doxorubicin-induced cytotoxicity at 1 uM after 5 days by MTS assay. It is filed as cell-based. The following applies: 2008/mrp1, 120 h.
The nature of series [8]: Cytotoxicity against multidrug resistant human LCC6MDR cells after 5 days by MTS assay. The following applies: 120 h.

SMILES strings stand for the structures.

Multidrug resistance-associated protein 1, sequence (P33527 whole entry): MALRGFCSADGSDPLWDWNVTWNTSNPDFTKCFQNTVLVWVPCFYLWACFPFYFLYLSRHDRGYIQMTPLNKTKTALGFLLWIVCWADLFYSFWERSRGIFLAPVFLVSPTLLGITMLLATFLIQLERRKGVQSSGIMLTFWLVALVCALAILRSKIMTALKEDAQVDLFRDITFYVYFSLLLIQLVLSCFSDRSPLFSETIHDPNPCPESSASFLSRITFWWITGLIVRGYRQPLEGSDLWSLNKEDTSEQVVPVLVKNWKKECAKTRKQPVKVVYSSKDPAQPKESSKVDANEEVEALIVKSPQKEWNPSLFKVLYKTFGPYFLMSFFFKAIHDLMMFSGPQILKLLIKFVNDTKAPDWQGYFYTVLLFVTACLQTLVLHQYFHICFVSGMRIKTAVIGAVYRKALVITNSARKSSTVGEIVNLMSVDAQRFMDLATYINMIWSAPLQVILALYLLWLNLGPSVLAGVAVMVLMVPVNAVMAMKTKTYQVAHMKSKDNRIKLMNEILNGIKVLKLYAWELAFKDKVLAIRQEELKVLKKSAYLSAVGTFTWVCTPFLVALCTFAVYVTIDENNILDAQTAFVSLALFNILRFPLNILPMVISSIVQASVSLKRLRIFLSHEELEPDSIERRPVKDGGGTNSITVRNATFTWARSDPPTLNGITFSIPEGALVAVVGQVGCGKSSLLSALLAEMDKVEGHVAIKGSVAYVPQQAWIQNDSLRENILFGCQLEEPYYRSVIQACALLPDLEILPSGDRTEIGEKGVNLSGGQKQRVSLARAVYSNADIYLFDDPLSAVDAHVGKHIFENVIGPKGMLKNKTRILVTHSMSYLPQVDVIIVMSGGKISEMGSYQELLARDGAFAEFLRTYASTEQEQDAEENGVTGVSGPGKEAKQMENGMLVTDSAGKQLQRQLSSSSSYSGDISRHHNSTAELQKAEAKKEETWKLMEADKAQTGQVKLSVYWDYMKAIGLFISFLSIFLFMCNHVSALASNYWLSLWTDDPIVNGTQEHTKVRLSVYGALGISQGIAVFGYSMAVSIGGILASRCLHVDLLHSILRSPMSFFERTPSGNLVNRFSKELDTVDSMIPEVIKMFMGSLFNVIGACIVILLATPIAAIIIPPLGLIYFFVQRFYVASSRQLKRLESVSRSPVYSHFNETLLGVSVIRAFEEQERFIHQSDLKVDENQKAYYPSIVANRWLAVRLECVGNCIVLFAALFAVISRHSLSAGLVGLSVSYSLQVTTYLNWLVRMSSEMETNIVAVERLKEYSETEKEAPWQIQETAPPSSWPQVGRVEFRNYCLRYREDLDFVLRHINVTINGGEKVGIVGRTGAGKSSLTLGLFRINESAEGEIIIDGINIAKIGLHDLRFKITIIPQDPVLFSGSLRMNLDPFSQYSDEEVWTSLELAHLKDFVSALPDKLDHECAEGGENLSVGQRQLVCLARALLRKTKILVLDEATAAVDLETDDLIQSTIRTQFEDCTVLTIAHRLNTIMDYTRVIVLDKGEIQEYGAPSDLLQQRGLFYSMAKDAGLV

As for `COc1ccc(CCN(C)CCCC(C#N)(c2ccc(OC)c(OC)c2)C(C)C)cc1OC` (configuration not stated), the Activity in series [1] turned out to be 229%.

In the case of `COc1cc(OC)c2c(=O)c(OCCn3cnc4c(N)ncnc43)c(-c3ccc(OC)c(OC)c3)oc2c1`, the 50% inhibitory concentration (IC50) in series [2], in series [3] and in series [8] was over 100 µM throughout. Further, the fold change (FC) in series [4] amounted to 1.1; in series [5], 1.2; in series [6], 1.2; in series [7] it was 0.8.

With `C[C@@H]1O[C@@H](OC[C@H]2O[C@@H](Oc3c(-c4ccc(O)c(O)c4)oc4cc(O)cc(O)c4c3=O)[C@H](O)[C@@H](O)[C@@H]2O)[C@H](O)[C@H](O)[C@H]1O` [RUTIN], the IC50 in series [2], in series [3] and in series [8] was over 100 µM each time. The fold change (FC) in series [4] came to 0.9; in series [5] it was 1.3; in series [6] it was 4.3; in series [7] it was 1.2.

Turning to `COc1cc(OC)c2c(=O)c(O[C@@H]3O[C@H](CO[C@@H]4O[C@@H](C)[C@H](OC)[C@@H](OC)[C@H]4OC)[C@@H](OC)[C@H](OC)[C@H]3OC)c(-c3ccc(OC)c(OC)c3)oc2c1`, the IC50 in series [2], in series [3] and in series [8] was over 100 µM in each case. Besides, the fold change (FC) worked out at 1 in series [4], 1.5 in series [5], 5.3 in series [6] and 1.4 in series [7].

As for `COc1cc(O)c2c(=O)c(OC)c(-c3ccc(OC)c(OC)c3)oc2c1` [RETUSIN], the IC50 in series [2], in series [3] and in series [8] was over 100 µM in each case. In addition, the fold change (FC) amounted to 3.7 in series [4], 13 in series [5], 19.3 in series [6] and 0.7 in series [7].

For the compound `COc1cc(OC)c2c(=O)c(OCCOc3cc4c(Nc5ccc(F)c(Cl)c5)ncnc4cc3OC)c(-c3ccc(OC)c(OC)c3)oc2c1`, the IC50 in series [2], in series [3] and in series [8] was over 100 µM in each case. Further, the fold change (FC) in series [4] amounted to 1.5; in series [5], 4.3; in series [6] it was 1.2; in series [7], 1.

As for `COc1cc(OC)c2c(=O)c(OCCn3cnc4c(=O)n(C)c(=O)n(C)c43)c(-c3ccc(OC)c(OC)c3)oc2c1`, the IC50 in series [2], in series [3] and in series [8] was over 100 µM in each case. Further, the fold change (FC) in series [4] was found to be 1.2; in series [5], 1.4; in series [6] it was 1.4; in series [7], 1.

`COc1cc(OC)c2c(=O)c(OCCOC(=O)c3cc(OC)c(OC)c(OC)c3)c(-c3ccc(OC)c(OC)c3)oc2c1`: the IC50 in series [2], in series [3] and in series [8] was over 100 µM in each case. In addition, the fold change (FC) was 3.2 in series [4], 4.7 in series [5], 2 in series [6] and 1.1 in series [7].

For `COc1cc(OC)c2c(=O)c(OCCOC(=O)/C=C/c3cc(OC)c(OC)c(OC)c3)c(-c3ccc(OC)c(OC)c3)oc2c1`, the IC50 in series [2], in series [3] and in series [8] was over 100 µM each time. The fold change (FC) in series [4] is 6; in series [5], 14; in series [6], 9.1; in series [7] it was 1.5.

In the case of `COc1cc(OC)c2c(=O)c(OCC(=O)c3ccc(OC)c(OC)c3)c(-c3ccc(OC)c(OC)c3)oc2c1`, the IC50 in series [2], in series [3] and in series [8] was over 100 µM throughout. The fold change (FC) in series [4] was determined as 1.3; in series [5], 1.4; in series [6] it was 1.4; in series [7] it was 0.9.

Take `COc1cc(OC)c2c(=O)c(OCc3cc(OC)c(OC)c(OC)c3)c(-c3ccc(OC)c(OC)c3)oc2c1`: the IC50 – broadly, the concentration at which inhibition is half-maximal – in series [2] came to 14.5 µM; in series [3] it was 17.6 µM; in series [8], 46.6 µM. The fold change (FC) amounted to 9.6 in series [4], 11.3 in series [5], 4.7 in series [6] and 1.2 in series [7].

For the compound `COc1cc(OC)c2c(=O)c(OCCO)c(-c3ccc(OC)c(OC)c3)oc2c1`, the IC50 in series [2], in series [3] and in series [8] was over 100 µM in each case. In addition, the fold change (FC) worked out at 1.4 in series [4], 3.9 in series [5], 1.5 in series [6] and 0.8 in series [7].

In the case of `O=c1c(O)c(-c2ccc(O)c(O)c2)oc2cc(O)cc(O)c12` [QUERCETIN], the Activity in series [1] is 202%. The IC50 in series [2], in series [3] and in series [8] was over 100 µM in each case.

`COc1cc(OC)c2c(=O)c(OCCOC(=O)c3ccc(OC)c(OC)c3)c(-c3ccc(OC)c(OC)c3)oc2c1`: the IC50 in series [2], in series [3] and in series [8] was over 100 µM throughout. Further, the fold change (FC) in series [4] worked out at 6.4; in series [5] it was 4.6; in series [6], 6.7; in series [7], 1.2.

With `COc1cc(OC)c2c(=O)c(OC)c(-c3ccc(OC)c(OC)c3)oc2c1`, the IC50 in series [2], in series [3] and in series [8] was over 100 µM throughout. In addition, the fold change (FC) in series [4] is 1.9; in series [5] it was 8.7; in series [6], 7.9; in series [7] it was 0.8.

On to `COc1ccc(C(=O)OCCOc2c(-c3ccc(OC)c(OC)c3)oc3cc(OC)cc(OC)c3c2=O)cc1`, for which the IC50 in series [2], in series [3] and in series [8] was over 100 µM throughout. The fold change (FC) worked out at 11.3 in series [4], 12.1 in series [5], 7.3 in series [6] and 1.5 in series [7].

Regarding `COc1cc(OC)c2c(=O)c(O)c(-c3ccc(OC)c(OC)c3)oc2c1`, the half-maximal inhibitory concentration (IC50) in series [2], in series [3] and in series [8] was over 100 µM each time. In addition, the fold change (FC) in series [4] turned out to be 1.7; in series [5] it was 3.3; in series [6], 6; in series [7], 0.7.

With `COc1cc(OC)c2c(=O)c(OC(=O)c3cc(OC)c(OC)c(OC)c3)c(-c3ccc(OC)c(OC)c3)oc2c1`, the IC50 in series [2] is over 79 µM; in series [3] it was 74.1 µM; in series [8], 87.4 µM. In addition, the fold change (FC) in series [4] worked out at 2.1; in series [5] it was 5.8; in series [6], 9.6; in series [7], 0.9.

The values above are taken from ChEMBL document CHEMBL2040714, “Synthesis of methylated quercetin derivatives and their reversal activities on P-gp- and BCRP-mediated multidrug resistance tumour cells” (Eur J Med Chem, 2012).
